In the library only some 2.7% were active in any assay of this set; here they are far more common.
NR2E3 ag-1 – NR2E3 (human) agonism; Q9Y5X4; AID 2300; hit rate 0.12% among 320,000; GST-NR2E3/biotin-RetCOR TR-FRET, 1536-well; inhibition of corepressor binding, % at 4.78 µM;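 active means percent inhibition above the cutoff of mean plus 3 SD of all tested compounds, set per screening campaign, cut at about 20% in these data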;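 further: 0% = DMSO wells and 100% = biotin wells as full block of FRET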
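System: GST-tagged NR2E3 plus biotinylated RetCOR corepressor; Amount: 1.35 nM GST-tagged NR2E3 final; Dosing: single nominal compound dose of 4.8 µM; Schedule: 5 h incubation at 4 °C; Technique: TR-FRET with europium anti-GST and streptavidin-D2, 340 nm excitation; Controls: biotin wells as high control, 0.6% DMSO wells as low control.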
MC4R antag cAMP – antagonists of human melanocortin 4 receptor (MC4R). inhibition, % at 6.5 µM. MC4R-expressing cells, MTII-stimulated cAMP, LANCE TR-FRET. P32245. hit rate 0.48% among 360,000;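 active means inhibition above its plate's cutoff, the mean of tested wells on that plate plus 3 SD, cut at about 29% in these data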;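 further: 0% = Melanotan II alone and 100% = Melanotan II plus saturating MCL0020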
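material = U2OS cells stably expressing human melanocortin 4 receptor (MC4R) | also added = Melanotan II challenge | dosing = single nominal compound dose of 6.5 µM | detection = TR-FRET with Eu-cAMP and labeled anti-cAMP, 671 nm | replication = singlicate | timing = compound 30 min, challenge 1 h, detection 1 h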
PG9 Ab binder – binds the HIV-1 gp120 antibody PG9; hit rate 0.43% among 360,000; inhibition, % at 6.7 µM; TR-FRET gp120-PG9 antibody binding; AID 624416; in the data active means inhibition above about 8.5%
Rev-erbA mod – modulates human Rev-erb alpha binding to DNA; hit rate 0.79% among 370,000; P20393; activity, % at 10 µM; AID 1259318; Rev-erbα–FITC-DNA binding, fluorescence polarization, 90 min;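 active means activity above about 14%, limit read from the data; passing the limit was not always enough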;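 further: 0% = DMSO wells with 35 nM protein and 100% = DMSO wells with 750 nM protein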
Target sequence (P20393 whole entry, looked up): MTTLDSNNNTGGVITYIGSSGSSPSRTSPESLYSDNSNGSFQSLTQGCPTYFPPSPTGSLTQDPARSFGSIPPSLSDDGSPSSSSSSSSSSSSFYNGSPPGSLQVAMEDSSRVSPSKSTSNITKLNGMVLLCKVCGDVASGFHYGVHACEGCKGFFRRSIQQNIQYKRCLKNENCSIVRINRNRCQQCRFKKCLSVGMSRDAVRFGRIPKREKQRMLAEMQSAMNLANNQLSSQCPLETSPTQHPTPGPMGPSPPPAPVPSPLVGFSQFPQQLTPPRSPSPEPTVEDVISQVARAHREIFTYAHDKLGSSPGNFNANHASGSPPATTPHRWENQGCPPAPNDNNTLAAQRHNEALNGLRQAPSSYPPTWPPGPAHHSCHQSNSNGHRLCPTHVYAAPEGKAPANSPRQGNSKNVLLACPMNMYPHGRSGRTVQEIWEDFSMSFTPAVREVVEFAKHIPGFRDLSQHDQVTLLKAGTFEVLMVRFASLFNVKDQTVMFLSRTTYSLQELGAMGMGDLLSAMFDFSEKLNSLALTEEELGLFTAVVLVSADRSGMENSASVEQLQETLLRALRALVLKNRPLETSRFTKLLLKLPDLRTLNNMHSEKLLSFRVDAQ
NR2E3 ag-2 – agonists of human NR2E3 nuclear receptor. inhibition of corepressor binding, % at 3.98 µM. CHO-S Gal4-NCOR/VP16-NR2E3 two-hybrid, luciferase. AID 602229. Q9Y5X4. hit rate 0.35% among 360,000;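 active means inhibition above the mean of all tested compounds plus 3 SD, cut at about 70% in these data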;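 further: 0% = DMSO with NR2E3 transfected cells and 100% = cells lacking NR2E3 construct; higher means lower luciferase signal from less NR2E3 corepressor binding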
MC4R barr agon – activates human MC4R beta-arrestin recruitment | activation, % at 8.9 µM | U2OS MC4R beta-arrestin complementation, luminescence; percent of melanotan II response, DMSO zero | hit rate 0.98% among 360,000;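 active means activation above a per-plate cutoff, the mean activation of sample wells on that plate plus 3 SD, cut at about 8% in these data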
cAMP nonselect – nonselective cAMP signaling inhibitor, MC4R antagonist counter-screen. hit rate 26% among 1,600. inhibition, % at 6.5 µM. AID 602193. parental U2OS, forskolin cAMP, LANCE TR-FRET. shares compounds with MC4R antag cAMP;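 active means mean inhibition over triplicates above the low-control well mean plus 3 SD, set per campaign, cut at about 13% in these data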;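 further: signal is single emission at 671 nm which falls as cellular cAMP rises; 0% = forskolin-stimulated wells and 100% = buffer without forskolin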
MC4R cAMP antag – human MC4R cAMP antagonism confirmation; shares compounds with MC4R antag cAMP; MC4R-expressing cells, MTII-stimulated cAMP, TR-FRET; inhibition, % at 6.5 µM; hit rate 27% among 1,600; in the data active means inhibition above about 29%;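 further: 0% = agonist stimulated wells alone and 100% = agonist stimulated wells plus saturating reference antagonist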
Active calls of the source: *; / = no result shown.

SMILES	NR2E3 ag-1	MC4R antag cAMP	PG9 Ab binder	Rev-erbA mod	NR2E3 ag-2	MC4R barr agon	cAMP nonselect	MC4R cAMP antag
O=c1[nH]cnc2c1ncn2[C@@H]1C[C@@H](O)[C@H](CO)O1	2.8	0.7	-0.3	3.5	8.2	-3.0	/	/
Cn1cc(CN2C[C@H]3CC[C@H]2C3)c(-c2ccccc2F)n1	9.6	28.6*	-1.0	0.0	9.9	0.7	1.0	-0.8
Cc1cccc(NC(=O)c2ccc3c(c2)C(=O)N(Cc2cccnc2)C3=O)c1C	1.5	3.6	-1.4	-7.1	-18.4	-1.6	/	/
Cc1cc(Sc2ncnc(N)c2[N+](=O)[O-])ncn1	-0.9	38.2*	/	/	-7.9	-1.3	16.4*	36.1*
CN(C(=O)c1cccc(NC(=O)Cc2ccc(NC(=O)C3CCN(C(=O)CCc4ccccc4)CC3)cc2)c1)C1CCCC1	/	/	-0.6	-8.0	/	/	/	/
CC1CC(C)CN(C(=O)c2cccc(S(=O)(=O)N3c4ccccc4CC3C)c2)C1 (centres undefined)	/	-2.0	-0.9	2.6	-16.2	-1.1	/	/
CCOC(=O)c1sc(NC(=O)CCN2CCN(CC)CC2)c(C(=O)OCC)c1C	-0.6	42.3*	-2.9	0.0	0.2	-4.5	6.7	26.2
O=C(CCCN1C(=O)/C(=C\c2ccccc2)SC1=S)Nc1cccc(C(=O)O)c1	1.4	9.9	-2.1	-2.2	-21.4	1.7	/	/
COC(=O)c1ccccc1NC(=O)CNC(=O)c1ccc(OC)c(OC)c1	-0.6	31.0*	1.0	-0.8	-3.4	0.8	5.9	2.0
O=C1NC(=O)/C(=C\c2ccccc2OCc2ccccc2)S1	4.4	39.4*	-0.4	-0.9	15.3	-0.8	-0.1	5.4
Clc1ccc(OCCCCCN2CCCC2)c(Br)c1	3.1	30.1*	0.3	1.6	10.7	-2.5	1.1	-10.9
O=S(=O)(c1ccccc1)N1CCN(c2nnc(-c3ccccc3)c3ccccc23)CC1	-2.6	29.6*	-1.2	5.5	-5.9	0.8	-0.1	12.0
O=C(Nc1ccccc1C(=O)N1CCCC1)c1ccc(Cl)c([N+](=O)[O-])c1	1.6	36.3*	-3.9	-3.9	7.3	1.6	4.7	25.2
Cc1cccc(OCC(=O)Nc2ccc3c(c2)nc(CN2CCCCC2)n3C)c1	1.8	32.1*	-1.6	-0.7	26.9	0.8	-1.2	-16.0
CC1(C)C(=O)Nc2ccccc2N1C(=O)COC(=O)c1cc(S(=O)(=O)N2CCOCC2)ccc1F	3.2	35.9*	-1.6	-6.4	-4.6	-1.8	17.0*	45.8*
N#Cc1ccc(S(=O)(=O)NCC(=O)OCC(=O)N2CCCC2=O)cc1	-0.2	33.7*	0.4	3.9	-35.3	-4.6	18.9*	14.1
O=C(COC(=O)c1ccc(Cl)c([N+](=O)[O-])c1)Nc1ccccc1OC(F)F	1.8	33.6*	2.1	-0.8	-12.0	-1.7	21.1*	46.7*
CCSc1n[nH]c(=O)n1C	/	/	0.3	2.8	/	/	/	/
COc1cccc(N2CCN(c3nc(C)cc(C)c3C#N)CC2)c1	2.4	1.1	-1.3	-2.5	18.1	0.1	/	/
CCOC(=O)c1cc(C#N)c(N2CCN(C(=O)c3ccccc3)CC2)nc1C(F)(F)F	1.0	1.1	-0.7	5.9	8.8	-1.8	/	/
O=C(CC(c1ccccc1)c1ccccc1)Nc1ncn[nH]1	2.8	4.6	0.6	-3.6	-4.2	-0.3	/	/
C=CCc1cc(OC)ccc1OCC(O)CN1CCN(c2ccc(OC)cc2)CC1 (centres undefined)	-2.1	-3.2	-0.6	-0.2	-9.1	-1.0	/	/
CCN(CC)CCCNC(=O)CSc1nc2c(c(C(F)(F)F)n1)CCc1ccccc1-2	-0.4	0.7	0.2	-3.2	2.4	-0.6	/	/
CC(C)CNC(=O)COC(=O)CNC(=O)c1cc(Cl)cc([N+](=O)[O-])c1	0.7	32.9*	-0.6	0.7	-2.7	-1.9	17.2*	32.1*
CCOC(=O)c1cnc(-n2[nH]c(C)cc2=O)[nH]c1=O	6.6	29.8*	-1.0	-5.5	-27.0	-0.9	-4.1	1.6
SMILES	NR2E3 ag-1	MC4R antag cAMP	PG9 Ab binder	Rev-erbA mod	NR2E3 ag-2	MC4R barr agon	cAMP nonselect	MC4R cAMP antag
CCN(C[C@H]1N[C@@](C)(C(=O)OC)[C@H]2C(=O)N(Cc3ccccc3)C(=O)[C@@H]12)S(=O)(=O)c1ccc(C(C)(C)C)cc1	/	11.1	0.6	-0.4	-23.2	-0.6	/	/
Cc1ccc(C(=O)Nc2cccc(NC(=O)CN3CCCCC3)c2)cc1	-2.6	6.3	-2.4	-5.7	-5.1	-1.6	/	/
O=C(CN1C(=O)/C(=C/c2ccccc2)SC1=S)NNC(=O)c1ccccc1O	1.2	20.7	2.6	0.2	9.0	-0.5	/	/
NNC(=O)CNC(=O)CNS(=O)(=O)c1ccccc1	1.7	29.1*	-0.5	-2.2	7.4	-3.8	-2.0	-7.3
CCCCCCNC(=O)CCCCCNS(=O)(=O)c1ccc(Br)cc1	-6.2	15.7	0.5	3.2	16.3	0.1	/	/
Cc1noc(NS(=O)(=O)c2ccc(N/C=C\C(=O)c3ccncc3)cc2)c1C	-1.4	2.2	1.1	-0.4	-20.0	-1.7	/	/
COc1ccccc1C1(CCNC(C)c2cccs2)CCOC(C(C)C)C1 (centres undefined)	2.3	47.0*	-0.2	-0.4	-59.9	1.1	-3.7	37.3*
Cc1ccc(OCc2nnc(SCC(=O)NC3CCCCC3)n2C)cc1	-0.6	-2.9	-0.2	-0.8	-2.6	-1.0	/	/
COc1ccc(CNC(=O)c2oc3ccc(S(=O)(=O)N4CCOCC4)cc3c2C)cc1	-1.3	31.8*	-2.8	-0.7	14.8	0.7	-0.8	4.2
S=c1[nH]c2ccccc2n2c(=S)[nH]nc12	-76.0	31.1*	-97.6	3.2	-13.0	-3.0	46.0*	73.6*
O=C(Nc1ccc(F)cc1)c1nn(-c2ccccc2)c(=O)cc1Cl	/	30.6*	-0.2	4.2	13.2	-1.3	29.8*	38.0*
COc1ccc(NC(=O)CSc2nc3ccccc3c(=O)n2CCNC(C)=O)cc1	0.5	3.0	2.1	-1.5	0.6	2.9	/	/
CC(OC(=O)c1ccc(S(C)(=O)=O)c([N+](=O)[O-])c1)C(=O)NC1C2CC3CC(C2)CC1C3 (centres undefined)	/	28.7*	0.8	-7.2	-8.5	-1.9	7.7	20.7
CC(OC(=O)C1=COCCO1)C(=O)c1ccc(Br)cc1 (centres undefined)	/	2.9	3.1	-5.8	19.4	-2.1	/	/
CCOC(=O)CC1C(=O)NCCN1C(=S)Nc1ccccc1 (centres undefined)	-1.6	28.6*	0.1	3.8	-0.2	1.7	-7.4	-22.5

Screens from PubChem BioAssay.
